The subject of experiment [1] is Mycolicibacterium smegmatis. Nature of the experiment: Antimicrobial activity against Mycobacterium smegmatis by agar dilution method. In kind it is functional. A digest of the protocol:
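Agar dilution against M. smegmatis ATCC 14468; MIC determined in duplicate.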

Experiment [2] concerns Mycobacterium tuberculosis. The experiment is described as follows: Antimycobacterial activity against Mycobacterium tuberculosis ATCC 35801 infected CD1 mouse assessed as spleen bacterial count at 25 mg/kg, ip after 35 days post infection. The note with it: route intraperitoneal. The class given is functional. The method, boiled down:
(§1)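 CD-1 mice were infected intravenously via the caudal vein with about 10⁷ viable M. tuberculosis ATCC 35801. Intraperitoneal treatment began 10 days after inoculation and ran for 10 days. At 35 days post-infection, spleens and right lungs were homogenized, serially diluted 10-fold and plated on 7H10 agar at 37 °C in ambient air for 4 weeks. Counts were compared with vehicle-treated controls and given as log CFU ± SEM.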

For experiment [3], the system named is Mycobacterium tuberculosis. Nature of the experiment: Antimycobacterial activity against Mycobacterium tuberculosis ATCC 35801 infected CD1 mouse assessed as lung bacterial count at 25 mg/kg, ip after 35 days post infection. The note with it: route intraperitoneal. In kind it is functional. A digest of the protocol: as §1
The next experiment relates to Vero. Nature of the experiment: Cytotoxicity against Vero cells after 72 hrs by MTT assay. The class given is cell-based. The note with it: Chlorocebus sabaeus. A digest of the protocol:
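Vero cells were exposed to serially diluted compound up to 62.5 µg/mL for 72 h. Viability was read by cellular conversion of MTT to formazan (CellTiter 96 non-radioactive proliferation assay), and IC50 was derived.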
Background: Tetrazolium dyes change colour on reduction, which living cells bring about.

The test system of experiment [4] is Mycobacterium tuberculosis. The experiment is described as follows: Antimycobacterial activity against Mycobacterium tuberculosis H37Rv by agar dilution method. In kind it is functional. The method, boiled down:
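MIC was determined by agar dilution, in duplicate.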
In general terms: Agar dilution tests growth on a series of plates holding different concentrations.

SMILES strings stand for the structures. Converted amounts (≈) assume the structure as drawn. Some results are limits rather than exact numbers.

A word on the MIC: it is the lowest concentration that inhibits growth of the organism. A high value points to a less susceptible organism. Broadly, the IC50 is the concentration at which inhibition is half-maximal. Low values mean greater potency, high ones weaker potency. Turning to `NNC(=O)c1ccncc1` [ISONIAZID], the values for the MIC in experiment [1] and in experiment [4] were 45.6 µM (≈ 6.25 µg/mL) and 0.36 µM (≈ 0.0494 µg/mL), respectively. The Log10 cfu in experiment [2] came out at 4.71; in experiment [3] it was 5.86. Also, in the experiment on Vero, the IC50 was greater than 456 µM.
